Calls of active or inactive are those of the source. No cut-off for these calls is given here.
Legend:
[1] = target: Metabotropic glutamate receptor 7 (Rattus norvegicus) (UniProt P35400); assay: Antagonist activity against LSP4-202-induced rat mGlu7 activation transfected in HEK293 cells co-transfected with chimeric Gqi9 assessed as decrease in LSP4-202 potency by measuring LSP4-202 pEC50 incubated for 24 hrs by IP-one HTRF assay; format: functional, cell-based
Summary of the method: (§1)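 IP-One HTRF IP1 read-out in HEK293 transiently expressing rat mGlu7 plus chimeric Gqα9, 24 h after electroporation. LSP4-2022 concentration-response was tested with derivatives at 30 or 100 µM. Gives pEC50, pEC50/pEC50 control ratio, and max as % of LSP4-2022 maximal effect over basal. Triplicates, n independent experiments; paired t-test.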

[2] = organism: Rattus norvegicus; assay: Ratio of pEC50 for antagonist activity against LSP4-202-induced rat mGlu7 activation transfected in HEK293 cells co-transfected with chimeric Gqi9 assessed as decrease in LSP4-202 potency to pEC50 for LSP4-202-induced rat mGlu7 activation transfected in HEK293 cells co-transfected with chimeric Gqi9; format: cell-based; summary of the method: as §1
[3] = target: Metabotropic glutamate receptor 7 (Rattus norvegicus) (UniProt P35400); assay: Antagonist activity against LSP4-202-induced rat mGlu7 activation transfected in HEK293 cells co-transfected with chimeric Gqi9 assessed as decrease in LSP4-202 potency by measuring LSP4-202 maximum efficacy at 30 to 100 uM incubated for 24 hrs by IP-one HTRF assay relative to control; format: functional, cell-based; settings: filed as antagonist, dose 30-100 µM; summary of the method: as §1
[4] = target: T1, Metabotropic glutamate receptor 7 (Rattus norvegicus, UniProt P35400); assay: Antagonist activity against rat mGlu7 activation transfected in HEK293 cells co-transfected with chimeric Gqi9 incubated for 24 hrs in presence of LSP4-2022 by IP-one HTRF assay; format: functional, cell-based
T1 sequence (P35400 whole entry): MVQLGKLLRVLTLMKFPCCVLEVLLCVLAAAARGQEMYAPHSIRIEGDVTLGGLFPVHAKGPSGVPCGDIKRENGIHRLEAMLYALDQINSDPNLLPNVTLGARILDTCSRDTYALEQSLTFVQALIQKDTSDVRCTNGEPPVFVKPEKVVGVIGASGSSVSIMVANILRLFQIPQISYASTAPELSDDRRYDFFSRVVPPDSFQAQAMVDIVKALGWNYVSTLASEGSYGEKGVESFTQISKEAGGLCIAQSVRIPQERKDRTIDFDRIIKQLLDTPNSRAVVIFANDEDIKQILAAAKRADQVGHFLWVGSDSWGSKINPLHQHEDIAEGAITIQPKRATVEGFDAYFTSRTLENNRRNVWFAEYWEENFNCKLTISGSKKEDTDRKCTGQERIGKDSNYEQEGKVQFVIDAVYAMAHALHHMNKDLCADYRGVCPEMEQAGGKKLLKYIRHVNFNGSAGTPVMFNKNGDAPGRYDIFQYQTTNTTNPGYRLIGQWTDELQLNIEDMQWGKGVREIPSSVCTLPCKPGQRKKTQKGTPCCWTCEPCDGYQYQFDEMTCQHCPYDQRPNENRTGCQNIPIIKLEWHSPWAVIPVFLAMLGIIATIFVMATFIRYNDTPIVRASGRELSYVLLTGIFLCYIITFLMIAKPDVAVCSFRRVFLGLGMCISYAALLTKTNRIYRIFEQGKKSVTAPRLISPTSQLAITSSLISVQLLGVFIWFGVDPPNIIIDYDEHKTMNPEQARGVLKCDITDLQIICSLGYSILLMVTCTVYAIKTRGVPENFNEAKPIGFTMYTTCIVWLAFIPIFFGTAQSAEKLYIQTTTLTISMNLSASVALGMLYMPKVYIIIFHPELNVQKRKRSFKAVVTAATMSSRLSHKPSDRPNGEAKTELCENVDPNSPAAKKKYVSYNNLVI
Summary of the method: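 Inhibition curves were run with increasing inhibitor concentrations against IP1 production by 30 µM LSP4-2022. Rat mGlu7 was co-expressed with Gqα9 in HEK293 and assayed 24 h post-transfection with IP-One HTRF. IC50/pIC50 are means ± sem of independent experiments in triplicates. pIC50 compared to reference by unpaired t-test.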

[5] = target: Metabotropic glutamate receptor 7 (Rattus norvegicus) (UniProt P35400); assay: Competitive antagonist activity against rat mGlu7 receptor assessed as decrease in LSP4-202 effect at 0.3 to 30 uM by Schild plot analysis; settings: filed as antagonist, dose 0.3-30 µM
Summary of the method: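 Schild analysis used the shift of LSP4-2022 concentration-response curves in IP-One IP1 assays. Cells were HEK293 co-transfected with rat mGlu7 and Gqα9. Data are means ± sem of 3 to 11 experiments run in triplicates.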

[6] = organism: Rattus norvegicus; assay: Ratio of pEC50 for antagonist activity against LSP4-202 induced wild type rat mGlu7 assessed as decrease in LSP4-202 potency by measuring LSP4-202 pEC50 at 3 uM to pEC50 for LSP4-202-induced wild type rat mGlu7
[7] = organism: Rattus norvegicus; assay: Ratio of pEC50 for antagonist activity against LSP4-202 induced wild type rat mGlu7 assessed as decrease in LSP4-202 potency by measuring LSP4-202 pEC50 at 10 uM to pEC50 for LSP4-202-induced wild type rat mGlu7
[8] = organism: Rattus norvegicus; assay: Ratio of pEC50 for antagonist activity against LSP4-202 induced wild type rat mGlu7 assessed as decrease in LSP4-202 potency by measuring LSP4-202 pEC50 at 30 uM to pEC50 for LSP4-202-induced wild type rat mGlu7
[9] = Antagonist activity against LSP4-202-induced rat mGlu7 […] mutant assessed as decrease in LSP4-202 potency by measuring LSP4-202 pEC50 at 10 uM
[10] = Antagonist activity against LSP4-202-induced rat mGlu7 […] mutant assessed as decrease in LSP4-202 potency by measuring LSP4-202 pEC50 at 30 uM
[11] = Antagonist activity against LSP4-202-induced rat mGlu7 […] mutant assessed as decrease in LSP4-202 potency by measuring LSP4-202 pEC50 at 100 uM
[12] = organism: Rattus norvegicus; assay: Ratio of pEC50 for antagonist activity against LSP4-202 induced rat mGlu7 S229A mutant assessed as decrease in LSP4-202 potency by measuring LSP4-202 pEC50 at 10 uM to pEC50 for LSP4-202-induced rat mGlu7 S229A mutant
[13] = organism: Rattus norvegicus; assay: Ratio of pEC50 for antagonist activity against LSP4-202 induced rat mGlu7 S229A mutant assessed as decrease in LSP4-202 potency by measuring LSP4-202 pEC50 at 30 uM to pEC50 for LSP4-202-induced rat mGlu7 S229A mutant
[14] = organism: Rattus norvegicus; assay: Ratio of pEC50 for antagonist activity against LSP4-202 induced rat mGlu7 S229A mutant assessed as decrease in LSP4-202 potency by measuring LSP4-202 pEC50 at 100 uM to pEC50 for LSP4-202-induced rat mGlu7 S229A mutant
[15] = Antagonist activity against LSP4-202-induced rat mGlu7 […] mutant assessed as decrease in LSP4-202 potency by measuring LSP4-202 pEC50 at 3 uM
[16] = organism: Rattus norvegicus; assay: Ratio of pEC50 for antagonist activity against LSP4-202 induced rat mGlu7 S229A mutant assessed as decrease in LSP4-202 potency by measuring LSP4-202 pEC50 at 3 uM to pEC50 for LSP4-202-induced rat mGlu7 S229A mutant
[17] = target: Metabotropic glutamate receptor 4 (Rattus norvegicus, UniProt P31423); assay: Agonist activity against wild type rat mGlu4; format: functional
Metabotropic glutamate receptor 4 (Rattus norvegicus, UniProt P31423), sequence (P31423 whole entry): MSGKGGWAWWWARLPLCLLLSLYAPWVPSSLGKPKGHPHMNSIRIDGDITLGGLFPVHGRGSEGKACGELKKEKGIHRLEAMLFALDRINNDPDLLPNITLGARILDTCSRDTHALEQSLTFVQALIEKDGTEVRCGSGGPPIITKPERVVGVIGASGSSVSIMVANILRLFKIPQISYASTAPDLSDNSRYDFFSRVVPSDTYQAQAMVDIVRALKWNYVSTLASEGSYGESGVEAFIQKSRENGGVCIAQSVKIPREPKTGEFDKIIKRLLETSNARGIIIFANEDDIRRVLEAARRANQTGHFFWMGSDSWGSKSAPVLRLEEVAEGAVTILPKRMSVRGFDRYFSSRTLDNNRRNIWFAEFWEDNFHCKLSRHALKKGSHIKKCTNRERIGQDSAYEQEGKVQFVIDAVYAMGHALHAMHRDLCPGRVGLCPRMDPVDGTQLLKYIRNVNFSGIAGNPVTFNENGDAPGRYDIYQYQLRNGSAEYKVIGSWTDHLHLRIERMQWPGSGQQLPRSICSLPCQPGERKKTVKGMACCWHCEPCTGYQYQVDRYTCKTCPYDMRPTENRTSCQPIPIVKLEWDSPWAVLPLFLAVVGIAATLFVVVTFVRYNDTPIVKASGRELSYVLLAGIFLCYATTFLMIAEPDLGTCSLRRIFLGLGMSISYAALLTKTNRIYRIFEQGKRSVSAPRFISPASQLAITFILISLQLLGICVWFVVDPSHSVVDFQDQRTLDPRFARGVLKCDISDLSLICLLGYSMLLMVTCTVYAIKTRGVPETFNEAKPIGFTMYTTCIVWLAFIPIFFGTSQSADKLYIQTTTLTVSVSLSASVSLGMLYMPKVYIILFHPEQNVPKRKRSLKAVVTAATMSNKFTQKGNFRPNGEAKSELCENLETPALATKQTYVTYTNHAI

[18] = target: Metabotropic glutamate receptor 4 (Rattus norvegicus, UniProt P31423, R60A); assay: Agonist activity against rat mGlu4 R60A mutant
Metabotropic glutamate receptor 4 (Rattus norvegicus, UniProt P31423, R60A), sequence (P31423 33-912 R60A limits assumed): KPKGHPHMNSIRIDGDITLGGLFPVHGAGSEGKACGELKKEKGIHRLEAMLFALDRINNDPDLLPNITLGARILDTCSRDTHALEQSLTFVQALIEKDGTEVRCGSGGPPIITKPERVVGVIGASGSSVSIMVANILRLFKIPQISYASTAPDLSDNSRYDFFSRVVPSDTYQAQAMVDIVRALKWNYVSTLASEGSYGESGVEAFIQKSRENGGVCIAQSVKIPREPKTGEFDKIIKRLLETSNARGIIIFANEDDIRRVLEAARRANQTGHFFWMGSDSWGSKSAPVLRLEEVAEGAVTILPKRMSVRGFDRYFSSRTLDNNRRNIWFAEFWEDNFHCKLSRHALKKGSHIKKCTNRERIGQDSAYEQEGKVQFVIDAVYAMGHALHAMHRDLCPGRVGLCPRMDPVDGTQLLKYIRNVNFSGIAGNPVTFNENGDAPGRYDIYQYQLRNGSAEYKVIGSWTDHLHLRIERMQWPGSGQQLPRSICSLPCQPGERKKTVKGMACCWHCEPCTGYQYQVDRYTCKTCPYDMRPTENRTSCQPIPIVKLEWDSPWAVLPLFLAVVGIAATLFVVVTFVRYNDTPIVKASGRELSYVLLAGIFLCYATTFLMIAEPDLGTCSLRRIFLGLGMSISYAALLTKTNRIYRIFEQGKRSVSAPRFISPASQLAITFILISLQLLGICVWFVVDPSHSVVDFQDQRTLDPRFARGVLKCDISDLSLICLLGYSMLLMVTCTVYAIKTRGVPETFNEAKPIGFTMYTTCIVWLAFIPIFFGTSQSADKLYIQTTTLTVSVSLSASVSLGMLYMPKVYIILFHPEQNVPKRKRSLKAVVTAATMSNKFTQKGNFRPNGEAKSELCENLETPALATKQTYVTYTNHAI

[19] = target: Metabotropic glutamate receptor 4 (Rattus norvegicus, UniProt P31423, K74A); assay: Agonist activity against rat mGlu4 K74A mutant
Metabotropic glutamate receptor 4 (Rattus norvegicus, UniProt P31423, K74A), sequence (P31423 33-912 K74A limits assumed): as the sequence (P31423 33-912 R60A limits assumed) above, with A28R, K42A counted along it

[20] = target: Metabotropic glutamate receptor 4 (Rattus norvegicus, UniProt P31423, S160A); assay: Agonist activity against rat mGlu4 S160A mutant
Metabotropic glutamate receptor 4 (Rattus norvegicus, UniProt P31423, S160A), sequence (P31423 33-912 S160A limits assumed): as the sequence (P31423 33-912 R60A limits assumed) above, with A28R, S128A counted along it

[21] = target: Metabotropic glutamate receptor 4 (Rattus norvegicus, UniProt P31423, S160D); assay: Agonist activity against rat mGlu4 S160D mutant
Metabotropic glutamate receptor 4 (Rattus norvegicus, UniProt P31423, S160D), sequence (P31423 33-912 S160D limits assumed): as the sequence (P31423 33-912 R60A limits assumed) above, with A28R, S128D counted along it

[22] = target: Metabotropic glutamate receptor 4 (Rattus norvegicus, UniProt P31423, R258A); assay: Agonist activity at rat mGlu4 R258A mutant
Metabotropic glutamate receptor 4 (Rattus norvegicus, UniProt P31423, R258A), sequence (P31423 33-912 R258A limits assumed): as the sequence (P31423 33-912 R60A limits assumed) above, with A28R, R226A counted along it

[23] = Agonist activity at rat mGlu4 R258Q/D262/R263 mutant
[24] = Agonist activity at rat mGlu4 loop beta-10-alpha7 region
[25] = target: T1, Metabotropic glutamate receptor 7; assay: Agonist activity at wild type rat mGlu7; format: functional
Summary of the method: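 HEK293 cells were transiently transfected by electroporation with rat mGlu7 plasmid plus chimeric Gqα9 to couple to phospholipase C. They were grown in DMEM with 10% FBS on polyornithine-coated wells at 150 000 cells/well.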

[26] = target: Metabotropic glutamate receptor 7 (Rattus norvegicus, UniProt P35400, K60A); assay: Agonist activity at rat mGlu7 K60A mutant
Metabotropic glutamate receptor 7 (Rattus norvegicus, UniProt P35400, K60A), sequence (P35400 35-915 K60A limits assumed): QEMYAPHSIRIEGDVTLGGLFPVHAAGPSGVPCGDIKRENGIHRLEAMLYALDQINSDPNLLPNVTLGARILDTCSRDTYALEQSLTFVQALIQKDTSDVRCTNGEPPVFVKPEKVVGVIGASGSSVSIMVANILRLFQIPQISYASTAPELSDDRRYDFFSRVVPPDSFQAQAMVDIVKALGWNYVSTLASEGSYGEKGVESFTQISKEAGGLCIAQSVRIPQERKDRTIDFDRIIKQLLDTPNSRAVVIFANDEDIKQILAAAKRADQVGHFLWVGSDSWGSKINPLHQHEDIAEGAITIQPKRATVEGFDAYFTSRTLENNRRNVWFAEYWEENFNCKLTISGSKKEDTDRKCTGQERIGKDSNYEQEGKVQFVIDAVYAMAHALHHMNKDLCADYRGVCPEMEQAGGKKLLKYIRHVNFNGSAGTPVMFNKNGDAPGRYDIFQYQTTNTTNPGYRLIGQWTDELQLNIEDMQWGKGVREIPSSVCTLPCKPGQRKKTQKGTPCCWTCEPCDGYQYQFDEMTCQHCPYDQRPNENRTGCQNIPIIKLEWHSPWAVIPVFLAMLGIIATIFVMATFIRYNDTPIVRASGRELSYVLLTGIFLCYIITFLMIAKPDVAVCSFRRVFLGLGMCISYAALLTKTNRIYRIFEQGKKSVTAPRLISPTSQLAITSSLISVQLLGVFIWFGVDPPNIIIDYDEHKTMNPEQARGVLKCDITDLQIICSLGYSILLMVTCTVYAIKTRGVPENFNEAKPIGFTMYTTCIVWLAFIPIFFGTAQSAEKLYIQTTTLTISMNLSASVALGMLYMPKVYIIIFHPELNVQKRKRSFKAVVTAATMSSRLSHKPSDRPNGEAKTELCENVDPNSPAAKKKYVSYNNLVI

[27] = target: Metabotropic glutamate receptor 7 (Rattus norvegicus, UniProt P35400, N74A); assay: Agonist activity at rat mGlu7 N74A mutant
Metabotropic glutamate receptor 7 (Rattus norvegicus, UniProt P35400, N74A), sequence (P35400 35-915 N74A limits assumed): as the sequence (P35400 35-915 K60A limits assumed) above, with A26K, N40A counted along it

[28] = target: Metabotropic glutamate receptor 7 (Rattus norvegicus, UniProt P35400, N74K); assay: Agonist activity at rat mGlu7 N74K mutant
Metabotropic glutamate receptor 7 (Rattus norvegicus, UniProt P35400, N74K), sequence (P35400 35-915 N74K limits assumed): as the sequence (P35400 35-915 K60A limits assumed) above, with A26K, N40K counted along it

[29] = Agonist activity at rat mGlu7 Q258R/D262/R263 mutant
[30] = Agonist activity at rat mGlu7 loop beta10-alpha7 region
[31] = Agonist activity at rat mGlu7 S229A mutant
[32] = Agonist activity at rat mGlu7 D314A mutant

Metabotropic glutamate receptor 7 (Rattus norvegicus), sequence (P35400 whole entry): as the sequence (P35400 whole entry) above

O=c1c2ccccc2oc2c1oc1ccc(Br)cc12
inhibition [1]: inactive

O=Cc1ccc(OCC(=O)c2ccc(O)cc2)cc1F
Ratio [2]: 1 | Emax [3]: 106%

O=C(COc1ccc(Br)cc1F)c1ccc(O)c(O)c1
Ratio [2]: 0.76 | Emax [3]: 90.3% | IC50 ([4]; read-out: IC50): 3.44 µM | IC50 ([4]; read-out: pIC50 (converted)): 3.31 µM | Activity [5]: Active | Ratio [6]: 0.91 | Ratio [7]: 0.85 | Ratio [8]: 0.79 | EC50 [9]: 38.2 µM | pEC50 [9]: 4.42 | EC50 [10]: 35.7 µM | pEC50 [10]: 4.53 | EC50 [11]: 27 µM | pEC50 [11]: 4.6 | Ratio [12]: 0.91 | Ratio [13]: 0.93 | Ratio [14]: 0.95

COc1ccc(C(=O)COc2ccc(I)cc2)cc1
Ratio [2]: 0.97 | Emax [3]: 93.6%

O=C(COc1ccc(Br)cc1F)c1ccc(O)c(F)c1
Ratio [2]: < 0.6 | IC50 ([4]; read-out: IC50): 0.95 µM | IC50 ([4]; read-out: pIC50 (converted)): 0.851 µM | Activity [5]: Active | Ratio [6]: 0.82 | Ratio [7]: 0.72 | Ratio [8]: 0.59 | EC50 [9]: 9.91 µM | pEC50 [9]: 5 | EC50 [10]: 21.7 µM | pEC50 [10]: 4.68 | EC50 [11]: 60.7 µM | pEC50 [11]: 4.25 | EC50 [15]: 6.88 µM | pEC50 [15]: 5.16 | Ratio [12]: 0.97 | Ratio [13]: 0.91 | Ratio [14]: 0.82 | Ratio [16]: 1

O=C(COc1ccc(Br)cc1F)c1ccc(O)cc1
Ratio [2]: 0.76 | Emax [3]: 87.3% | IC50 ([4]; read-out: IC50): 2.6 µM | IC50 ([4]; read-out: pIC50 (converted)): 2.24 µM

O=C(COc1ccc(I)cc1)c1ccc(O)cc1
Ratio [2]: 0.83 | Emax [3]: 98.3%

O=C(COc1ccc(F)cc1F)c1ccc(O)cc1
Ratio [2]: 1.04 | Emax [3]: 100%

COc1ccc(C(=O)COc2ccc(C(F)(F)F)cc2)cc1
Ratio [2]: 0.97 | Emax [3]: 96.6%

O=C(COc1c(F)cc(Br)cc1F)c1ccc(O)cc1
Ratio [2]: 0.85 | Emax [3]: 94.6%

O=C(COc1ccc([N+](=O)[O-])cc1)c1ccc(O)cc1
Ratio [2]: 0.87 | Emax [3]: 98.5%

N[C@@H](CCP(=O)(O)O)C(=O)O
EC50 [17]: 0.343 µM | EC50 [18]: 1.16 µM | EC50 [19]: 0.23 µM | EC50 [20]: 2.66 µM | EC50 [21]: 12.3 µM | EC50 [22]: 1.87 µM | EC50 [23]: 11.1 µM | EC50 [24]: 0.505 µM | EC50 [25]: > 100 µM | EC50 [26]: 1980 µM | EC50 [27]: > 100 µM | EC50 [28]: 10.5 µM | EC50 [29]: > 100 µM | EC50 [30]: 45 µM | EC50 [31]: 182 µM | EC50 [32]: > 1000 µM

O=c1c2ccc(O)cc2oc2c1oc1cc(I)ccc12
inhibition [1]: inactive

COc1ccc(OCC(=O)c2ccc(O)cc2)cc1
Ratio [2]: 0.96 | Emax [3]: 97.6%

Cc1cc(I)ccc1OCC(=O)c1ccc(O)cc1
Ratio [2]: 0.97 | Emax [3]: 98.3%

O=C(COc1ccc(C(F)(F)F)cc1)c1ccc(O)cc1
Ratio [2]: 0.91 | Emax [3]: 101%

O=C(COc1ccc(Br)cc1F)c1cc(F)c(O)c(F)c1
Ratio [2]: < 0.6 | IC50 ([4]; read-out: IC50): 1.25 µM | IC50 ([4]; read-out: pIC50 (converted)): 1.15 µM | Activity [5]: Active

O=c1c2ccccc2oc2c1oc1cc(O)ccc12
inhibition [1]: inactive

O=C(COc1ccc(Br)cc1Br)c1ccc(O)cc1
Ratio [2]: 0.97 | Emax [3]: 96.1%

COc1ccc(C(=O)COc2ccc(I)cc2)cc1OC
Ratio [2]: 1.05 | Emax [3]: 80.4%

O=C(COc1ccc([N+](=O)[O-])c([N+](=O)[O-])c1)c1ccc(O)cc1
Ratio [2]: 1 | Emax [3]: 101%

O=C(COc1c(Cl)cc(Br)cc1Cl)c1ccc(O)cc1
Ratio [2]: 1.01 | Emax [3]: 101%

COc1ccc(C(=O)COc2ccc([N+](=O)[O-])cc2)cc1
Ratio [2]: 0.95 | Emax [3]: 85.2%

From ChEMBL document CHEMBL5523707, “Novel Inhibitory Site Revealed by XAP044 Mode of Action on the Metabotropic Glutamate 7 Receptor Venus Flytrap Domain” (J Med Chem, 2024)
